One may read the IC50 as the concentration that inhibits the measured activity by half.

Assay [1] deals with T1, Polyunsaturated fatty acid 5-lipoxygenase (Homo sapiens, UniProt P09917).
T1 sequence (P09917 whole entry): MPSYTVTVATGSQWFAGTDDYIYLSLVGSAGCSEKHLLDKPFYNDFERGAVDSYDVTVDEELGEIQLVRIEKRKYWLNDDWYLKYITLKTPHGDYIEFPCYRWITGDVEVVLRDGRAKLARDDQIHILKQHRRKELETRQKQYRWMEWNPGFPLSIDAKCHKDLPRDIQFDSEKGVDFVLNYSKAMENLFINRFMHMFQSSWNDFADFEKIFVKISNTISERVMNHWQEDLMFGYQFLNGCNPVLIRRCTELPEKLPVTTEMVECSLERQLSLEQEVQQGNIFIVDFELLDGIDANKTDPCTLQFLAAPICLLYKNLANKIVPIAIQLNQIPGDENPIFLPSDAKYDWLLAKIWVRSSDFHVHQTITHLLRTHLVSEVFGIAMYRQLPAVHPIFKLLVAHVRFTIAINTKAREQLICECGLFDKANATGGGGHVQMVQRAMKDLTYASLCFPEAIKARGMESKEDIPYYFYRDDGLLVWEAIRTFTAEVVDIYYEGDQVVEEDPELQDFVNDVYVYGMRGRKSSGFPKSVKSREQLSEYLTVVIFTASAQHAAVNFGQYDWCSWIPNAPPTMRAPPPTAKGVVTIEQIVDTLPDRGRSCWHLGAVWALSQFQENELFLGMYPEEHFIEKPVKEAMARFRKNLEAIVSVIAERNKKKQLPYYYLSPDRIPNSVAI
Briefly: Inhibition of human recombinant 5-LOX assessed as reduction in LTB4 level using 800 uM arachidonic acid as substrate preincubated with enzyme for 10 mins followed by substrate addition and measured after 10 mins by ELISA. In outline:
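Human recombinant 5-LOX, 1 unit per reaction, in PBS pH 7.4 containing 1 mM Na2EDTA and 200 µM ATP. Compound in DMSO (DMSO blank) held 10 min at 4°C. CaCl2 added, reaction started with arachidonic acid (800 µM solution) for 10 min at 37°C. Formic acid stop, 1:15 dilution, LTB4 measured by ELISA as % inhibition versus blank. At least three experiments in at least duplicate.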
On the technique in general: In an ELISA, binding on a coated surface is turned into a signal by an enzyme label.

Assay [2] deals with T2, Prostaglandin G/H synthase 1 (Ovis aries, UniProt P05979).
T2 sequence (P05979 whole entry): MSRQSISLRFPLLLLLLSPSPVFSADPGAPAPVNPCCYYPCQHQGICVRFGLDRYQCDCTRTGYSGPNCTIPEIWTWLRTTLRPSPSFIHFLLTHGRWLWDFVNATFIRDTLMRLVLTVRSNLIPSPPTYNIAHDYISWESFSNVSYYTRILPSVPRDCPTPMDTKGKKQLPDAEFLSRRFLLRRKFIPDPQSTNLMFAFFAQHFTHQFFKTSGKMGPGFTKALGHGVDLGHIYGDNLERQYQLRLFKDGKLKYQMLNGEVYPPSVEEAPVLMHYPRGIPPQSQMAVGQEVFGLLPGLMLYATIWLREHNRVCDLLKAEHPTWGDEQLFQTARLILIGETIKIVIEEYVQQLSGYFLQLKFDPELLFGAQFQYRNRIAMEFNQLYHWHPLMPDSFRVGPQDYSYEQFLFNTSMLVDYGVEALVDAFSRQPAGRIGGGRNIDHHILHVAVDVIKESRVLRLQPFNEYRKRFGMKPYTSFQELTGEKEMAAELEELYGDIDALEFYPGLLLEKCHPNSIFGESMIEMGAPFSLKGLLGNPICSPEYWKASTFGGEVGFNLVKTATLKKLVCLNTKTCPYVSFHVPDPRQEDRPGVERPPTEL
Briefly: Competitive inhibition of ovine COX-1 assessed as reduction in PGE2 level using 50 nM arachidonic acid as substrate preincubated with enzyme for 5 mins followed by substrate addition and measured after 20 mins by ELISA. The procedure, abridged:
(§1)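 Substrate-dependence test. Enzyme in 100 mM Tris pH 8.0 with 5 µM porcine hematin, 18 mM L-epinephrine and 50 µM Na2EDTA. Compound in DMSO (DMSO blank) preincubated 5 min at room temperature. Arachidonic acid added to final 50, 250 or 1250 nM, then 20 min at 37°C. Stopped with 10% formic acid, diluted 1:15, PGE2 quantified by ELISA at 405 nm. Inhibition calculated versus blank at the same AA level.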

Assay [3] deals with T2, Prostaglandin G/H synthase 1. Briefly: Inhibition of ovine COX-1 assessed as reduction in PGE2 level using 10 uM arachidonic acid as substrate preincubated with enzyme for 5 mins followed by substrate addition and measured after 20 mins by ELISA. The procedure, abridged:
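Enzyme in 100 mM Tris pH 8.0 with 5 µM porcine hematin, 18 mM L-epinephrine and 50 µM Na2EDTA. Compound in DMSO (DMSO blank) 5 min at room temperature. Arachidonic acid (10 µM) added, 20 min at 37°C. Stopped with 10% formic acid, diluted 1:15, PGE2 measured by ELISA at 405 nm as % inhibition versus blank. At least three experiments in at least duplicate. Non-active below 50% inhibition at 20 µM.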

Assay [4] can be described thus: Antioxidant activity assessed as radical scavenging activity at 400 uM measured after 30 mins by DPPH assay. The assay is classed as functional. In outline:
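Test compounds in methanol, two-fold serial dilution to final 3.125–400 µM, incubated 30 min with DPPH in methanol (stated final […]) at room temperature in the dark. Absorbance read at 517 nm. Trolox and L-ascorbic acid served as positive references. Activity expressed as EC50.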
On the technique in general: DPPH is a stable violet radical that fades when it is reduced.

Assay [5] addresses T3, Prostaglandin G/H synthase 2 (Homo sapiens, UniProt P35354).
T3 sequence (P35354 whole entry): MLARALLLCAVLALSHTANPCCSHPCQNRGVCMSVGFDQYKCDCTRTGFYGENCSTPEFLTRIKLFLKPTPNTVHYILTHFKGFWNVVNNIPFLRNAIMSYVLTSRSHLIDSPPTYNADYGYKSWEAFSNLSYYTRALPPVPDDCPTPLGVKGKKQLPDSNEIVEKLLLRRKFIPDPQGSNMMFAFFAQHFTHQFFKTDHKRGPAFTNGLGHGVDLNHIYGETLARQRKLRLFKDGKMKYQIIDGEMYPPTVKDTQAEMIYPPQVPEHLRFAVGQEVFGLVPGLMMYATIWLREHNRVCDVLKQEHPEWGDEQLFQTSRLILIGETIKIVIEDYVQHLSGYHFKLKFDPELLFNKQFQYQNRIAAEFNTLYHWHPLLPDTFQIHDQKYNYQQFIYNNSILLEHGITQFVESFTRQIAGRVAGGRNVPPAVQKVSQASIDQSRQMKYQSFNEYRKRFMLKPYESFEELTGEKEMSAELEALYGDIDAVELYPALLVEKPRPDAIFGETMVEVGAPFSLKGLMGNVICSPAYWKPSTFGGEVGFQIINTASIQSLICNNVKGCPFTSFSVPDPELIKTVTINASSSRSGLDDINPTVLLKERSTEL
The assay is described as follows: Inhibition of human recombinant COX-2 assessed as reduction in PGE2 level using 10 uM arachidonic acid as substrate preincubated with enzyme for 5 mins followed by substrate addition and measured after 20 mins by ELISA.

The target of assay [6] is T2, Prostaglandin G/H synthase 1. Briefly: Competitive inhibition of ovine COX-1 assessed as reduction in PGE2 level using 250 nM arachidonic acid as substrate preincubated with enzyme for 5 mins followed by substrate addition and measured after 20 mins by ELISA. In outline: as §1
Assay [7] deals with T1, Polyunsaturated fatty acid 5-lipoxygenase. The assay is described as follows: Inhibition of human recombinant 5-LOX assessed as reduction in LTB4 level using 5 to 80 uM arachidonic acid as substrate preincubated with enzyme for 10 mins followed by substrate addition and measured after 10 mins by ELISA. In outline:
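Human recombinant 5-LOX, 1 unit per reaction, in PBS pH 7.4 with 1 mM Na2EDTA and 200 µM ATP. Compound in DMSO preincubated 10 min at 4°C. CaCl2 added, then arachidonic acid at final 5, 20 or 80 µM, 10 min at 37°C. Stopped with 10% formic acid, diluted 1:15, LTB4 measured by ELISA. Inhibition calculated versus blank at the matching AA level.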

Assay [8] concerns the target T2, Prostaglandin G/H synthase 1. The assay is described as follows: Competitive inhibition of ovine COX-1 assessed as reduction in PGE2 level using 1250 nM arachidonic acid as substrate preincubated with enzyme for 5 mins followed by substrate addition and measured after 20 mins by ELISA. The procedure, abridged:
as §1

Assay [9] is described as follows: Selectivity index, ratio of IC50 for ovine COX-1 to IC50 for human recombinant COX-2.

Active and inactive are the calls of the source. No cut-off for these calls is given here.

Consider `CCCCCCCCCCCC1=CC(=O)C=C(OC)C1=O`, for which the IC50 was 340 nM in assay [1]; 800 nM in [2]; 1070 nM in [3]; 570 nM in assay [5]; 2770 nM in [6]; 710 nM in assay [7]. Further, the IC50 in assay [8] is greater than 20000 nM. Further, the outcome in assay [4] was inactive. For the same molecule, the Ratio IC50 in assay [9] came to 1.88.

Source of the values: ChEMBL document CHEMBL4706530, “Synthesis, inhibitory activity and in silico docking of dual COX/5-LOX inhibitors with quinone and resorcinol core” (Eur J Med Chem, 2020).
